In ChEMBL document CHEMBL1132410, “5-Chloro-N-(4-methoxy-3-piperazin-1-yl- phenyl)-3-methyl-2-benzothiophenesulfon- amide (SB-271046): a potent, selective, and orally bioavailable 5-HT6 receptor antagonist” (J Med Chem, 1999):
Blank lines part the entries; values can stand above or below the compound they belong to.

What was measured:
[1] = molecular target: 5-hydroxytryptamine receptor 6 (Homo sapiens, UniProt P50406); test: Binding affinity against human cloned 5-hydroxytryptamine 6 receptor in HeLa cells using [3H]LSD; assay type: cell-based
5-hydroxytryptamine receptor 6, sequence (P50406 whole entry): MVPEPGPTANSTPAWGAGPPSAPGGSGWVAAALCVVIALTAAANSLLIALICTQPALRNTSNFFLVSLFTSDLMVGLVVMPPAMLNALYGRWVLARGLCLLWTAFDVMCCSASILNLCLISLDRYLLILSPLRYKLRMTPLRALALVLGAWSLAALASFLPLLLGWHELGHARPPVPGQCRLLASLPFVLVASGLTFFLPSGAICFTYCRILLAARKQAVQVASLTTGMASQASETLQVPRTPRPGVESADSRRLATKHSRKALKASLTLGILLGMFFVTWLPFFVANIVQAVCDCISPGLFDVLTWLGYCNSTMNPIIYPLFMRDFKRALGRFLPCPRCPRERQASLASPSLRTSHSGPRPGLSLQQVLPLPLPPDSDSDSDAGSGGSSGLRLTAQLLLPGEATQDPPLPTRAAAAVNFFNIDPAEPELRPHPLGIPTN
Method in brief: (§1)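 Radioligand binding at human cloned receptors; cell hosts and radioligands as listed per line: 5-HT1A, 5-HT2A, 5-HT2B, 5-HT2C and 5-HT7 in HEK 293 cells; 5-HT1B, 5-HT1D, 5-HT1E, 5-HT1F, D2 and D3 in CHO cells; 5-HT6 in HeLa cells. Values are the mean of at least two determinations, each within 0.2 log unit of the mean.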

[2] = organism: Homo sapiens; test: Selectivity for 5-HT6 receptors with respect to the 5-HT1A, 5-HT1B, 5-HT1D, 5-HT1E, 5-HT1F, 5-HT2A, 5-HT2B, 5-HT2C, 5-HT4, 5-HT7, Alpha-1B, D2, D3 receptors.
[3] = molecular target: 5-hydroxytryptamine receptor 2A (Homo sapiens, UniProt P28223); test: Compound was tested for its binding affinity against 5-hydroxytryptamine 2A receptor in human cloned receptors in HEK 293 cells using [3H]ketanserin; assay type: cell-based, HEK293; method in brief: as §1
5-hydroxytryptamine receptor 2A, sequence (P28223 whole entry): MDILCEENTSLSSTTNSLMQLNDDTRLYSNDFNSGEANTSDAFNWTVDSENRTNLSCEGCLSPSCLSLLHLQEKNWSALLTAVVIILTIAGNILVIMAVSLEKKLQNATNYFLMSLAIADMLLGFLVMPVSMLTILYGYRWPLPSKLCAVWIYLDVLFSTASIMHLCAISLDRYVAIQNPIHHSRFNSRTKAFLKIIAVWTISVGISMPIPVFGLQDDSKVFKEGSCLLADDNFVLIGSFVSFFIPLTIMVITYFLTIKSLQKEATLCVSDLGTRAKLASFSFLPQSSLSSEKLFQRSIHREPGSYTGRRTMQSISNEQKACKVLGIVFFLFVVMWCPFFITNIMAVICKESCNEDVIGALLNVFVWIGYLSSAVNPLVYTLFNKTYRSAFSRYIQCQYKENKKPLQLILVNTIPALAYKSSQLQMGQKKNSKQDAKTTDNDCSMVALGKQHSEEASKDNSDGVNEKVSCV

[4] = molecular target: 5-hydroxytryptamine receptor 1E (Homo sapiens, UniProt P28566); test: Compound was tested for its binding affinity against cloned human 5-hydroxytryptamine 1E receptor in CHO cells using [3H]-5-HT; assay type: cell-based; method in brief: as §1
5-hydroxytryptamine receptor 1E, sequence (P28566 whole entry): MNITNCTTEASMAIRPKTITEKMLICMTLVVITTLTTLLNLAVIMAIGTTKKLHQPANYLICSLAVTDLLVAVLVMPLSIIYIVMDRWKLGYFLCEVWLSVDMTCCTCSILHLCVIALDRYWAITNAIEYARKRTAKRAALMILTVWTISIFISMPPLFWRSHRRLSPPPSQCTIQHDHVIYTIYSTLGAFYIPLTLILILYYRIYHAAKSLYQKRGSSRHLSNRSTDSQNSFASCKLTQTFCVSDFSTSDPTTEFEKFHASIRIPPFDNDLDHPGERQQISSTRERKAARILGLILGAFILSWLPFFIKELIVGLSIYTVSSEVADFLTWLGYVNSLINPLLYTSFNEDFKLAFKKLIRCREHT

[5] = molecular target: T1, 5-hydroxytryptamine receptor 1A (Homo sapiens, UniProt P08908); test: Compound was tested for its binding affinity against 5-hydroxytryptamine 1A receptor in human cloned receptors in HEK 293 cells using [3H]8-OH-DPAT; assay type: cell-based, HEK293; method in brief: as §1
T1 sequence (P08908 whole entry): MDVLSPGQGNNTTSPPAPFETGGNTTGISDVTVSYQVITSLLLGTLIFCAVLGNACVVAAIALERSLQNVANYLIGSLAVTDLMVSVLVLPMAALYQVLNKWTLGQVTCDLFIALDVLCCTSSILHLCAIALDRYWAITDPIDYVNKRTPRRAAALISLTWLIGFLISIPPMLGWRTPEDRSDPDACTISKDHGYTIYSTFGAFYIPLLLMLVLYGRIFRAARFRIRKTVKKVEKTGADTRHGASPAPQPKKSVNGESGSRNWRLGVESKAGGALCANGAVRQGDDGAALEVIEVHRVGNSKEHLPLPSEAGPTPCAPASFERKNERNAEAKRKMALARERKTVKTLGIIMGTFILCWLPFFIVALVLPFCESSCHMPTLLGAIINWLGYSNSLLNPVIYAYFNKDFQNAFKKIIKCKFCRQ

[6] = molecular target: 5-hydroxytryptamine receptor 1B (Homo sapiens, UniProt P28222); test: Compound was tested for its binding affinity against human cloned 5-hydroxytryptamine 1B receptor in CHO cells using [3H]5-HT; assay type: cell-based; method in brief: as §1
5-hydroxytryptamine receptor 1B, sequence (P28222 whole entry): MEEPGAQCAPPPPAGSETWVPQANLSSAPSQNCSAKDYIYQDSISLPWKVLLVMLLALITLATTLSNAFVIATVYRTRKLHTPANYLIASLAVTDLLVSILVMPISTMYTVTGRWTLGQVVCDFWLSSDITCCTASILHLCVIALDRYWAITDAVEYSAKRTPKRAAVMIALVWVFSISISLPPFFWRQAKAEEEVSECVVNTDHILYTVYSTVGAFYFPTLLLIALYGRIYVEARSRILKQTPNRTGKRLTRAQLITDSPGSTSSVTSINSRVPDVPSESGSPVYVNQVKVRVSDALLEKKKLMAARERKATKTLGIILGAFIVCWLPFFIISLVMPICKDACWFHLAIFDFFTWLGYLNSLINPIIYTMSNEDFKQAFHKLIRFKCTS

[7] = molecular target: T2, Alpha-1B adrenergic receptor (Homo sapiens, UniProt P35368); test: Compound was tested for its binding affinity against Alpha-1B adrenergic receptor
T2 sequence (P35368 whole entry): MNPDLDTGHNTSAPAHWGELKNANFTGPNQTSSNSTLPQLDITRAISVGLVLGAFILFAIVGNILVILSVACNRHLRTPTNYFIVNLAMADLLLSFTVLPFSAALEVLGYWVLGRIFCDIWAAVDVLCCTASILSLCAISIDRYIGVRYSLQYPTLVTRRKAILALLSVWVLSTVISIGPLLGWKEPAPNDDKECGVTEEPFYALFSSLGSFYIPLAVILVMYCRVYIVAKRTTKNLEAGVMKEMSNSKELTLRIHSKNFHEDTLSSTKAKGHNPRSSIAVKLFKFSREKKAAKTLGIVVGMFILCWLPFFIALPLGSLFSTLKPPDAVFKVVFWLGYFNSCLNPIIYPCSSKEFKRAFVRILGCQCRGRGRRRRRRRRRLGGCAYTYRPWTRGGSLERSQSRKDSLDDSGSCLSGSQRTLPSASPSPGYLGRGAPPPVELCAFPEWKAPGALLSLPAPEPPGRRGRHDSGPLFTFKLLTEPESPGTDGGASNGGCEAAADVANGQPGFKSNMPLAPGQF

[8] = molecular target: 5-hydroxytryptamine receptor 1D (Homo sapiens, UniProt P28221); test: Compound was tested for its binding affinity against human cloned 5-hydroxytryptamine 1D receptor in CHO cells using [3H]5-HT; assay type: cell-based; method in brief: as §1
5-hydroxytryptamine receptor 1D, sequence (P28221 whole entry): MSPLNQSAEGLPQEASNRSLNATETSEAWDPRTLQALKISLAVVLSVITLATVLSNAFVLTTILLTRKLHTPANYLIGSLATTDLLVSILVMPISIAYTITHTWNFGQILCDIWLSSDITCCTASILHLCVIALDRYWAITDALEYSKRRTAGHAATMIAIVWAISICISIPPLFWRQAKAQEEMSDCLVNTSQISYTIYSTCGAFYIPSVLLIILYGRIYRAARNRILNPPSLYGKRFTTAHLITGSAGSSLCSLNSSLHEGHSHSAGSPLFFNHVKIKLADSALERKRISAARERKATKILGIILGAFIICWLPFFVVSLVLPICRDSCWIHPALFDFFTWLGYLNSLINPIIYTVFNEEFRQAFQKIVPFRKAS

[9] = molecular target: T3, 5-hydroxytryptamine receptor 1F (Homo sapiens, UniProt P30939); test: Compound was tested for its binding affinity against 5-hydroxytryptamine 1F receptor in human cloned receptors in CHO cells using [3H]5-HT; assay type: cell-based; method in brief: as §1
T3 sequence (P30939 whole entry): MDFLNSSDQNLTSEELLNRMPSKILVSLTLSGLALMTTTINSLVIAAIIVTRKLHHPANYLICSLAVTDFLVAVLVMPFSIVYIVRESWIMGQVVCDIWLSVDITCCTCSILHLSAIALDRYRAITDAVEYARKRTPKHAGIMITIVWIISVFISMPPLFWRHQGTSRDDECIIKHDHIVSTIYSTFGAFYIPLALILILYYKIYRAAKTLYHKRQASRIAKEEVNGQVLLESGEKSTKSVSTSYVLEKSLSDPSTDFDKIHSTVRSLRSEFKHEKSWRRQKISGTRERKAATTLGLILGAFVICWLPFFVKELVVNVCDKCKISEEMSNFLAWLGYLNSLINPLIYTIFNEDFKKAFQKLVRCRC

[10] = molecular target: T4, 5-hydroxytryptamine receptor 2C (Homo sapiens, UniProt P28335); test: Compound was tested for its binding affinity against human cloned 5-hydroxytryptamine 2C receptor in HEK 293 cells using [3H]mesulergine; assay type: cell-based, HEK293; method in brief: as §1
T4 sequence (P28335 whole entry): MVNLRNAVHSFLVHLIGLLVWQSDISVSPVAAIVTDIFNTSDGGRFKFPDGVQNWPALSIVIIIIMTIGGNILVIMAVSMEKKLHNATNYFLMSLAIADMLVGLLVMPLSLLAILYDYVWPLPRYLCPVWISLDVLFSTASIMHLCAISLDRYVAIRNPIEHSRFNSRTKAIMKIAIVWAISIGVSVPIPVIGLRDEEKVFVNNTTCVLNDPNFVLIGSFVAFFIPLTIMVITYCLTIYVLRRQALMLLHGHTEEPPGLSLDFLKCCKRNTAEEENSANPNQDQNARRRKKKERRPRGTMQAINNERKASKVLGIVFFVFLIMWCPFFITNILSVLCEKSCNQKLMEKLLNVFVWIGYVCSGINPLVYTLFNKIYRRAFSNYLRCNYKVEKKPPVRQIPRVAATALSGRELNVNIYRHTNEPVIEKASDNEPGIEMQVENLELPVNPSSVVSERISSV

[11] = molecular target: 5-hydroxytryptamine receptor 2B (Homo sapiens, UniProt P41595); test: Compound was tested for its binding affinity against cloned human 5-hydroxytryptamine 2B receptor in HEK 293 cells using [3H]5-HT; assay type: cell-based, HEK293; method in brief: as §1
5-hydroxytryptamine receptor 2B, sequence (P41595 whole entry): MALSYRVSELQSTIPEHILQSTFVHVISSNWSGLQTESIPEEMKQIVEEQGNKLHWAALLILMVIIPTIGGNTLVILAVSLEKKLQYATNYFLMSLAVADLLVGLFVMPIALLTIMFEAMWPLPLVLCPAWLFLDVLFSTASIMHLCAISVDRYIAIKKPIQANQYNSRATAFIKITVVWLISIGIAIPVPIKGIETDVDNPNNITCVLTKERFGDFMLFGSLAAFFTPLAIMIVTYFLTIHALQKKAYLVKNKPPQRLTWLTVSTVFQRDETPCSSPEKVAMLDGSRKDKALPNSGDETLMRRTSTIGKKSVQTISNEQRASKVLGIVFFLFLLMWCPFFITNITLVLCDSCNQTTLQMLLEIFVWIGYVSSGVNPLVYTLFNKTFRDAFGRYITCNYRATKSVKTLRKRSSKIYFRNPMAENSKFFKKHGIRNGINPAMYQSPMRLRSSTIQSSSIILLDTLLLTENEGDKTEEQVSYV

[12] = molecular target: 5-hydroxytryptamine receptor 4 (Homo sapiens, UniProt Q13639); test: Compound was tested for its binding affinity against 5-hydroxytryptamine 4 receptor
5-hydroxytryptamine receptor 4, sequence (Q13639 whole entry): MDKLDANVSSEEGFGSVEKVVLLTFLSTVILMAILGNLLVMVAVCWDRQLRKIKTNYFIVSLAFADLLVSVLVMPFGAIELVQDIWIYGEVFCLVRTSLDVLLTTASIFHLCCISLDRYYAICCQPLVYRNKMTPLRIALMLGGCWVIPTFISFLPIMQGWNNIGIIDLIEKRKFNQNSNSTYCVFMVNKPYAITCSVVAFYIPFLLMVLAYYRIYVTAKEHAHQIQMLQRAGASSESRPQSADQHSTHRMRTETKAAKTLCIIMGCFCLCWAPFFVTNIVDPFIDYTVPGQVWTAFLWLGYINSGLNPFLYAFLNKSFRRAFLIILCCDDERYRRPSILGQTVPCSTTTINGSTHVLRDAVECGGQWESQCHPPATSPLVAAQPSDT

[13] = molecular target: D(2) dopamine receptor (Homo sapiens, UniProt P14416); test: Compound was tested for its binding affinity against Dopamine receptor D2 in human cloned receptors in CHO cells using [125 I]iodosulpride; assay type: cell-based; method in brief: as §1
D(2) dopamine receptor, sequence (P14416 whole entry): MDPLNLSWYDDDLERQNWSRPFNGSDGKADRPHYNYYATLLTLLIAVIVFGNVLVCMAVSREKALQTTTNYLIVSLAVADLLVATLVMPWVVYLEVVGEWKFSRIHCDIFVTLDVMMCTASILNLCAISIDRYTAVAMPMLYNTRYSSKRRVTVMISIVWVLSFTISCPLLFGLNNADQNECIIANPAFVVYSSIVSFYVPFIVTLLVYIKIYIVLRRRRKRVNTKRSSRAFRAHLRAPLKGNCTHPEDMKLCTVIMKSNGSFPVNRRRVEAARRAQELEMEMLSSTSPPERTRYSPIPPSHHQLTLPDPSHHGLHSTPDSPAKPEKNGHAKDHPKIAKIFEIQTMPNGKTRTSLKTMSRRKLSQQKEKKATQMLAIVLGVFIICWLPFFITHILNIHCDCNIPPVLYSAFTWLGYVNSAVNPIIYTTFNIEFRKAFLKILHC

[14] = molecular target: D(3) dopamine receptor (Homo sapiens, UniProt P35462); test: Compound was tested for its binding affinity against Dopamine receptor D3 in human cloned receptors in CHO cells using [125 I]iodosulpride; assay type: cell-based; method in brief: as §1
D(3) dopamine receptor, sequence (P35462 whole entry): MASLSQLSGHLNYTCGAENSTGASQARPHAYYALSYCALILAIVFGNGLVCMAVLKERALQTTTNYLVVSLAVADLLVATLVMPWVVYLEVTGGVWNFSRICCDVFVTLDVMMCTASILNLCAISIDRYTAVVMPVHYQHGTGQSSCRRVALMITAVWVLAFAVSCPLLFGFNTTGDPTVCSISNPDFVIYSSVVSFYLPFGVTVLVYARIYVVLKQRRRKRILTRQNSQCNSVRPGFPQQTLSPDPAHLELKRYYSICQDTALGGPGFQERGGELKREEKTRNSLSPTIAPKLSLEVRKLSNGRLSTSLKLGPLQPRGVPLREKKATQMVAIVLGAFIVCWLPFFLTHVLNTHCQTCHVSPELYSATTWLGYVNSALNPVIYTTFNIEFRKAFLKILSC

[15] = molecular target: 5-hydroxytryptamine receptor 7 (Homo sapiens, UniProt P34969); test: Compound was tested for its binding affinity against human cloned 5-hydroxytryptamine 7 receptor in HEK 293 cells using [3H]5-CT; assay type: cell-based, HEK293; method in brief: as §1
[16] = molecular target: T5, Cytochrome P450 1A2 (Homo sapiens, UniProt P05177); test: Inhibition of human cytochrome P450 1A2 activity as caffeine N3 demethylation (500 uM); assay type: ADME
T5 sequence (P05177 whole entry): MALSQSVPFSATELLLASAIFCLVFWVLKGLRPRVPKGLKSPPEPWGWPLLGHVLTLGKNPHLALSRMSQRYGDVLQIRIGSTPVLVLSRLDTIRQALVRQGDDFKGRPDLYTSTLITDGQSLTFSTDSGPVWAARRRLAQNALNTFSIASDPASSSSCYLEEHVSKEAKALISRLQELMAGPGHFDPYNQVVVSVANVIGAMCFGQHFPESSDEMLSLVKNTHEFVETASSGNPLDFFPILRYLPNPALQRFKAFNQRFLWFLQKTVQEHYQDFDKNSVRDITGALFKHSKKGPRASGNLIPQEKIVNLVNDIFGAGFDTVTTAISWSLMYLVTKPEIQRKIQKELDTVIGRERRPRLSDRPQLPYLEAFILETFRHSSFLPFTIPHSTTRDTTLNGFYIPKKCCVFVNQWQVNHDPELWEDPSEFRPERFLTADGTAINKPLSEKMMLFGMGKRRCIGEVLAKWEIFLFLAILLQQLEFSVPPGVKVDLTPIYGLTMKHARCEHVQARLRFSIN
Method in brief: (§2)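 Heterologously expressed human CYP isoforms in isoform-selective assays, with substrate at its Km. CYP1A2: caffeine N3-demethylation (500 μM). CYP2C9: tolbutamide methylhydroxylation (100 μM). CYP2C19: S-mephenytoin 4-hydroxylation (100 μM). CYP2D6: bufuralol 1'-hydroxylation (10 μM). CYP3A4: total cyclosporin oxidation (1 μM). IC50 is the mean of duplicate determinations, agreeing within 10%.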

[17] = molecular target: Cytochrome P450 2C19 (Homo sapiens, UniProt P33261); test: Inhibition of human cytochrome P450 2C19 as S-mephenytoin-4-hydroxylation (100 uM); assay type: ADME; method in brief: as §2
Cytochrome P450 2C19, sequence (P33261 whole entry): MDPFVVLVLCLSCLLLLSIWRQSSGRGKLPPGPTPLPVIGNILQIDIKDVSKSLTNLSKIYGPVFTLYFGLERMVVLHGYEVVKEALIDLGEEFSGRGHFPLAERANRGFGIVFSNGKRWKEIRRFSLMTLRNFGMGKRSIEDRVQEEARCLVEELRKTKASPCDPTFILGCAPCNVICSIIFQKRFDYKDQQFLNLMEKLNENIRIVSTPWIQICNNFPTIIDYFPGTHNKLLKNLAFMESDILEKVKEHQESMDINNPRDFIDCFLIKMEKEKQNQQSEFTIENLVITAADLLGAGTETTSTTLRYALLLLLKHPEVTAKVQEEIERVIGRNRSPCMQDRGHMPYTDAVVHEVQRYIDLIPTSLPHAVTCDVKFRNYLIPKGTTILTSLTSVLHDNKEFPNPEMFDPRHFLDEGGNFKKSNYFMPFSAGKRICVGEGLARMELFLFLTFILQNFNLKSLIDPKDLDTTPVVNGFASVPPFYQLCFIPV

[18] = molecular target: Cytochrome P450 2C9 (Homo sapiens, UniProt P11712); test: Inhibitory potential of human cytochrome P450 2C9 as Tolbutamide methylhydroxylation (100 uM); assay type: ADME; method in brief: as §2
[19] = molecular target: T2, Alpha-1B adrenergic receptor; test: Compound was tested for its binding affinity against adrenergic Alpha-1B adrenergic receptor
[20] = molecular target: Cytochrome P450 3A4 (Homo sapiens, UniProt P08684); test: Inhibition of human cytochrome P450 3A4 as total cyclosporin oxidation (1 uM); assay type: ADME
Method in brief: as §2, with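 “μM).” for “μM). IC50 is the mean of duplicate determinations, agreeing within 10%.”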

[21] = molecular target: Cytochrome P450 2D6 (Homo sapiens, UniProt P10635); test: Inhibition of human cytochrome P450 2D6 as bufuralol 1''-hydroxylation (10 uM); assay type: ADME; method in brief: as §2
Cytochrome P450 2D6, sequence (P10635 whole entry): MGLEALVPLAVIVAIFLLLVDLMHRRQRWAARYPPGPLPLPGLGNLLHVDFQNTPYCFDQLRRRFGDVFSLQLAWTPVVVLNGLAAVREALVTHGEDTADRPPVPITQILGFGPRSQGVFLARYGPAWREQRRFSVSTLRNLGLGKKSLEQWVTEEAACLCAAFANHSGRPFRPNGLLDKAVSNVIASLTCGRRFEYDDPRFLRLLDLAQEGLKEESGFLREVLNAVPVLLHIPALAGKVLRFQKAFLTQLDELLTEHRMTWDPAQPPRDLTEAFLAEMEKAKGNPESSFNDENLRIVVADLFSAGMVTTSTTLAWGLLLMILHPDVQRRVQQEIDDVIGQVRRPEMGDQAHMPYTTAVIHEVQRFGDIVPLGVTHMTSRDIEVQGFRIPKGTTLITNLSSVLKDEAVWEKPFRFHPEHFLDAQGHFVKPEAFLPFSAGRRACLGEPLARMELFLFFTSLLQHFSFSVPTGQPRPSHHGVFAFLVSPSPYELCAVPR

SMILES: COc1ccc(NS(=O)(=O)c2sc3ccc(Cl)cc3c2C)cc1N1CCN(C)CC1
Ki [3]: 1000 nM
Ki [4]: 2510 nM
Ki [5]: 501 nM
Ki [6]: 794 nM
Ki [7]: 2000 nM
Ki [8]: 200 nM
Ki [9]: 251 nM
Ki [10]: 501 nM
Ki [11]: 1000 nM
Ki [12]: 3160 nM
Ki [13]: 794 nM
Ki [14]: 200 nM
Ki [15]: 3160 nM

SMILES: CNc1cc(NS(=O)(=O)c2ccc(N)cc2)cc(NC)n1
Ki [1]: 12.6 nM

SMILES: COc1ccc(NS(=O)(=O)c2ccc([N+](=O)[O-])cc2)cc1N1CCN(C)CC1
Ki [1]: 79.4 nM

SMILES: COc1ccc(NS(=O)(=O)c2cn(C)cn2)cc1N1CCN(C)CC1
Ki [1]: 794 nM

SMILES: CNc1cc(NS(=O)(=O)c2ccc(N)cc2)nc(NC)n1
Ki [1]: 50.1 nM

SMILES: COc1ccc(NS(=O)(=O)c2ccc(Br)cc2)cc1N1CCN(C)CC1
Ki [3]: 1260 nM
Ki [1]: 5.01 nM
Ki [4]: 1580 nM
IC50 [16]: 10000 nM
Ki [5]: 251 nM
Ki [6]: 398 nM
IC50 [17]: 46000 nM
IC50 [18]: > 100000 nM
Ki [19]: 2510 nM
Ki [8]: 251 nM
Ki [9]: 316 nM
Ki [10]: 1000 nM
IC50 [20]: 6000 nM
Ki [11]: 631 nM
Ki [12]: 2510 nM
Ki [13]: 3980 nM
IC50 [21]: 11000 nM
Ki [14]: 794 nM
Ki [15]: 2510 nM

SMILES: COc1ccc(NS(=O)(=O)c2sc3ccc(Cl)cc3c2C)cc1N1CCNCC1
Ki [3]: > 2510 nM
Ki [4]: > 10000 nM
IC50 [16]: 66000 nM
Ki [6]: 794 nM
IC50 [17]: 26000 nM
IC50 [18]: > 100000 nM
Ki [19]: 2000 nM
Ki [8]: 251 nM
Ki [9]: > 1000 nM
Ki [10]: 2000 nM
Ki [11]: > 3980 nM
Ki [13]: 2510 nM
IC50 [21]: 32000 nM

SMILES: COc1ccc(NS(=O)(=O)c2ccccc2)cc1N1CCN(C)CC1
Ki [1]: 10 nM
Selectivity [2]: 80

SMILES: COc1ccc(NS(=O)(=O)c2cccc(C#N)c2)cc1N1CCN(C)CC1
Ki [1]: 63.1 nM

SMILES: COc1ccc(NS(=O)(=O)c2c(F)c(Br)cc(F)c2Br)cc1N1CCN(C)CC1
Ki [1]: 3.16 nM
Selectivity [2]: > 300

The next lines start with the values.

Ki [1]: 2 nM
Selectivity [2]: > 100
SMILES: COc1ccc(NS(=O)(=O)c2cc(Cl)cc(Cl)c2)cc1N1CCN(C)CC1

Ki [1]: 1 nM
Selectivity [2]: > 125
SMILES: COc1ccc(NS(=O)(=O)c2cc(I)ccc2C)cc1N1CCN(C)CC1

Ki [1]: 0.794 nM
Selectivity [2]: > 200
SMILES: COc1ccc(NS(=O)(=O)c2cccc(I)c2)cc1N1CCN(C)CC1

Ki [1]: 1.26 nM
Selectivity [2]: > 300
SMILES: COc1ccc(NS(=O)(=O)c2c(C)sc3ccc(Cl)cc23)cc1N1CCN(C)CC1

Ki [1]: 0.794 nM
Selectivity [2]: > 250
SMILES: COc1ccc(NS(=O)(=O)c2ccc3c(Cl)cccc3c2)cc1N1CCN(C)CC1
